# Screens: PubChem BioAssay, several laboratories
# Rows were chosen to be rich in hits. Some 9.4% of all compounds tested hit in one or more screens of this group.
# Beta cell apopt – inhibitors of cytokine-induced beta cell apoptosis, primary screen, luminescence; protection from apoptosis, % (concentration not given with the values); actives 0.8% (n = 300,000); INS-1E cytokine-induced death, ATP luminescence, 48 h; percent of positive-control rescue, neutral wells zero;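 active = Every replicate reaches about 75%, or at least half do and their mean reaches it too, limit read from the data; inconclusive = At least half of replicates reach the limit but their mean does not; inactive = Under half of replicates reach the limit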;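 note: 0% = cytokine-treated negative control wells and 100% = positive control rescue; higher means more ATP so stronger rescue from cytokine killing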
# Mdm2 MdmX PPI – inhibitors of human Mdm2-MdmX association, primary screen, cell-based, luminescence, split luciferase, SaOS-2, uHTS; actives 3% (n = 330,000); Protein Mdm4 (Homo sapiens) + E3 ubiquitin-protein ligase Mdm2 (Homo sapiens), …; SaOS-2 split-luciferase Mdm2/MdmX complementation; AID 485346, 2010; inhibition, % at 8 µM;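 active = inhibition of at least 50% at 8 µM in the primary screen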
# SKKanGAS inh – S. pyogenes SKKanGAS growth inhibitors in kanamycin, primary screen, streptokinase expression inhibitor project, SKKanGAS strain, BacTiter-Glo luminescence; 6 h; inhibition, % at 7.5 µM; actives 1.3% (n = 300,000); AID 1662, 2009;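 active = mean replicate score, as percent of positive control median, at least 50; inconclusive = mean below 50 but one replicate at or above 50; inactive = mean and every replicate below 50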;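 note: strain carries kanamycin resistance gene driven by streptokinase promoter and grows in 40 µg/ml kanamycin; loss of luminescence reflects streptokinase promoter inhibition or plain growth inhibition; 0% = median of DMSO wells and 100% = positive control at its reference dose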
# Lmaj promast – Leishmania major promastigote growth inhibition, primary screen; Leishmania major promastigotes, resazurin fluorescence viability; inhibition, % at 10 µM; actives 9% (n = 200,000); AID 1063, 2008; in the data active = inhibition above about 50%;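 note: promastigotes grown with compound for 44 hours at 28 °C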
# T cruzi repl – inhibitors of intracellular T. cruzi growth, primary screen, luminescence, NIH3T3 host cells | T. cruzi beta-gal in NIH3T3, 90 h | inhibition, % (test concentration not listed) | actives 1.4% (n = 300,000) | AID 1885, 2009;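 active = mean inhibition across valid replicates above about 55%, limit read from the data; inconclusive = mean below that limit but half or more replicates reach it; inactive = mean below it, under half of replicates reach it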;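 note: signal also drops with host cell toxicity which is not excluded here; 0% = plate median of DMSO wells and 100% = zero luminescence signal; higher percent means less beta-gal luminescence so fewer parasites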
#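 Assay system: NIH/3T3 host cells with β-galactosidase reporter T. cruzi; input: 5,000 host fibroblasts per well; compound: single 50 nL compound addition per well in DMSO; timing: ≥90 h infection period, 3 h prior cell attachment; measured by: GalScreen β-gal luminescence, detergent lysis, 60 min; evaluation: percent inhibition of parasite-derived β-gal signal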
# CSC inhib – cancer stem cell viability inhibitors, primary screen, luminescence | cancer stem cell-like cells viability | inhibition, % at 7.5 µM | actives 1.1% (n = 300,000) | AID 2717, 2010; in the data active = inhibition above about 75%; inconclusive = no clear call, values can overlap the other calls; tested in HMLE shEcad cells
# Mdm2-MdmX conf – Mdm2-MdmX complex disruptors, retested hits, confirmation, luminescence, single concentration. shares compounds with Mdm2 MdmX PPI. actives 55% (n = 10,000). inhibition, % at 8 µM. AID 489028, 2010. Mdm2-MdmX binding, luminescent assay; in the data active = inhibition above about 40%
# FLuc counter – full-length luciferase signal inhibition, confirmation, counter-screen for Mdm2/MdmX interaction inhibitor project, cell-based, single concentration, SaOS-2; shares compounds with Mdm2 MdmX PPI; AID 504607, 2011; SaOS-2 full-length luciferase counterscreen, luminescence; actives 77% (n = 6,200); inhibition, % at 8 µM;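 active = mean inhibition at 8 µM reaching about 37%, which flags the compound as non-specific, limit read from the data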;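 note: p53-null SaOS-2 cells with luciferase driven by a doxycycline-inducible promoter; compound on cells about two nights before reading with doxycycline added after day one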
# Active calls of the source: *; ? = inconclusive; . = no result shown.
SMILES,Beta cell apopt,Mdm2 MdmX PPI,SKKanGAS inh,Lmaj promast,T cruzi repl,CSC inhib,Mdm2-MdmX conf,FLuc counter
CCc1nc2ccccc2c(C(=O)Oc2cccc3cccnc23)c1C,13,21,13,2,-7,29,.,.
COc1cc(/C=C/c2ccc3cccc(O)c3n2)cc(Cl)c1OC,64,100*,107*,.,35,91*,-35,.
COc1ccc(-c2oc3ccc(-c4cc(OC)c(OC)c(OC)c4)cc3c2C#Cc2ccccn2)cc1,-1,85*,.,.,.,37,64*,64*
CCC(=O)Nc1ccc(C(=O)CN2C(=O)NC3(CCCCCC3)C2=O)cc1,-4,2,.,.,.,.,.,.
Cc1cccc(NC(=O)c2nc[nH]c2C(=O)N2CCN(C(=O)OC(C)(C)C)CC2)c1,0,26,.,.,.,-28,.,.
O=C(N/N=C/c1ccc(COc2ccc(Br)cc2)o1)c1ccc2c(c1)OCO2,.,-1,3,.,20,.,.,.
CCOc1ncccc1C(=O)Nc1cc(S(=O)(=O)N(CC)CC)ccc1N1CCOCC1,9,-1,.,.,.,10,.,.
C=C(C(=O)Oc1ccccc1C(C)(C)C)c1ccccc1,7,96*,.,.,.,103*,49*,34
COc1cc(-c2ccc(Nc3ccccc3C(=O)O)c(OC)c2)ccc1Nc1ccccc1C(=O)O,.,81*,.,.,.,.,32,.
COc1cccc(N(CC(=O)NC2CCCCC2)C(=O)CCC(=O)Nc2nc(C)cs2)c1,-1,-4,1,.,3,-3,.,.
O=C(Sc1cccc2cccnc12)c1ccccc1Br,52,97*,67*,.,-1,24,90*,4
COc1ccccc1C(=O)NC(=O)COC(=O)c1ccc(C)o1,-5,14,-5,.,-8,-4,.,.
CN(C)CCCNC(=O)c1ccc(-c2nc(-c3ccc(Cl)cc3)cs2)cc1,47,87*,10,101*,65*,100*,94*,28
Cc1ccc(Cn2c(O)c(N=NC(=S)Nc3ccccc3F)c3ccccc32)cc1,14,57*,61*,97*,66*,27,60*,48*
COc1ccccc1OCC(=O)Nc1nc(C)c(C)s1,2,-49,0,.,-6,-5,.,.
Cc1ccc(NS(=O)(=O)c2c(C(=O)N3CCCCCC3)c(C)n(C)c2C)cc1C,-7,24,-4,.,3,1,.,.
Nc1cc(=O)[nH]c(SCc2cccc3ccccc23)n1,-1,31,2,.,37,-17,.,.
ClC(Cl)(Cl)c1nc2ccccc2n2nncc12,24,77*,-1,.,7,49,60*,32
Fc1cccc(Cl)c1C1Nc2cccc3cccc(c23)N1,.,32,25,.,-33,-4,.,.
CCCCN1/C(=C/c2ccc3ccccc3[n+]2CC)Sc2ccccc21,.,77*,-14,100*,63*,.,76*,32
COc1ccc(N2CCN(C(=O)c3oc4ccccc4c3NC(=O)CCc3cc(OC)no3)CC2)cc1,5,13,6,.,8,-4,.,.
CN(C)c1ccc(CN(C(=O)c2ccccc2Br)C2CCS(=O)(=O)C2)cc1 (stereo not given),-2,7,11,.,-23,-5,.,.
O=C(CN1C(=O)/C(=C/c2c(F)cccc2Cl)Oc2ccccc21)NCc1ccco1,10,64*,6,27,21,43,49*,102*
O=S(=O)(Nc1cccc2c1CCCC2)c1cccc(C(F)(F)F)c1,4,16,13,44,4,8,.,.
CC(C)N(c1ccccc1)c1ccc(NC(=O)CCl)cc1,-8,97*,3,55*,80*,-7,99*,51*
